Drawing on ChEMBL document CHEMBL4043127, “ATP-competitive, marine derived natural products that target the DEAD box helicase, eIF4A” (Bioorg Med Chem Lett, 2017), this text covers IC50, inhibition and Kis for three molecules.

pIC50: −log10 of the molar value. Activity calls are given as the source filed them. No cut-off for these calls is given here.

The target of assay [1] is ATP-dependent RNA helicase DDX39A (Homo sapiens, UniProt O00148). Nature of the assay: Inhibition of DDX39A (unknown origin) expressed in Escherichia coli BL21(Rosetta 2) preincubated for 10 mins followed by ATP addition measured after 60 mins by malachite green dye-based assay. The gist of the method: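 His-tagged DDX39A at 500 nM in MES-KOH pH 6.0 buffer (10 mM KOAc, 2.5 mM MgCl2, 1% glycerol, 1 mM DTT). Eight-point 3-fold series 100 to 0.0457 µM, 2% DMSO final, 10 min preincubation at 37°C. Started with 250 µM ATP, 60 min at 37°C, then malachite green read at OD660. EDTA 20 mM served as positive control. IC50 by semi-log fit of normalized inhibition.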
Chain of ATP-dependent RNA helicase DDX39A (O00148 whole entry): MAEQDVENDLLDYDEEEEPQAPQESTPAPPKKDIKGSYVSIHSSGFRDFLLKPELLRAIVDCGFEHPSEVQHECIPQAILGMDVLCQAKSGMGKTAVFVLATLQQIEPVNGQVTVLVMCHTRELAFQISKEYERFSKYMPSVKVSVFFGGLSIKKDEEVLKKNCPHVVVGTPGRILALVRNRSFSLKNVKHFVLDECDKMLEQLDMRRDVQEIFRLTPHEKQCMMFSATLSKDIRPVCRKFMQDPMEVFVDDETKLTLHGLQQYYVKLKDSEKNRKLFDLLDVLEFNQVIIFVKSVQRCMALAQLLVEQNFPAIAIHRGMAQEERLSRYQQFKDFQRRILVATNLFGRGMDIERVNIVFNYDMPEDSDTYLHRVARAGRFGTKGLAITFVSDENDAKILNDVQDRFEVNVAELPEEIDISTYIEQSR

In assay [2] the target is ATP-dependent RNA helicase DDX3X (Homo sapiens, UniProt O00571). Nature of the assay: Inhibition of DDX3 (unknown origin) preincubated for 10 mins followed by ATP addition by malachite green dye-based assay. The gist of the method: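 Compounds 100 to 0.0457 µM, 2% DMSO final, 10 min at 37°C. Initiated with 250 µM ATP at 37°C. Released phosphate detected with malachite green at OD660. IC50 fitted from normalized percent inhibition on a semi-log plot.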
Chain of ATP-dependent RNA helicase DDX3X (O00571 whole entry): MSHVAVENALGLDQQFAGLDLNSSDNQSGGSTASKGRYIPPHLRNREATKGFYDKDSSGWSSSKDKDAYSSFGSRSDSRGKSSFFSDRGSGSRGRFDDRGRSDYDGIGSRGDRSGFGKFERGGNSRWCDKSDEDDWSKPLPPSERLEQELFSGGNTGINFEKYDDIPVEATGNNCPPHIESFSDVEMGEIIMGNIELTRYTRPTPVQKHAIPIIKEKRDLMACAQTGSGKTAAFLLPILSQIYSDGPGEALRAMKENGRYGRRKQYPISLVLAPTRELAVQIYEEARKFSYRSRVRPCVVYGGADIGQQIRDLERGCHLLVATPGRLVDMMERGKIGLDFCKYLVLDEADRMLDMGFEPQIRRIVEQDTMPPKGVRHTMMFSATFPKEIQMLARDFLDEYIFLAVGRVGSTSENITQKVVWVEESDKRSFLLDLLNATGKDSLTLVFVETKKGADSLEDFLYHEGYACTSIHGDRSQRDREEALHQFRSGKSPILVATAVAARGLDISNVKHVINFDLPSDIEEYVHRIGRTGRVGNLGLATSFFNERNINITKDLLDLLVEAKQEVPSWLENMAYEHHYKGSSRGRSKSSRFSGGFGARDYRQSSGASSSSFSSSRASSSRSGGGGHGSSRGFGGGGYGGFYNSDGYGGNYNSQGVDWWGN

In assay [3] the target is Eukaryotic initiation factor 4A-I (Homo sapiens) (UniProt P60842). Nature of the assay: Inhibition of eIF4A (unknown origin) expressed in Escherichia coli BL21(DE3) at 100 uM preincubated for 10 mins followed by ATP and fluorescently-labeled RNA addition measured after 10 mins by real-time fluorescence assay relative to control. The gist of the method:
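Real-time fluorescence helicase assay. eIF4A at 500 nM in MES-KOH pH 6.0 buffer, preincubated 10 min at 22°C with compound at 100 µM, 2% DMSO final. Started with 50 nM labeled RNA plus 1 mM ATP, or water as control, and read for 10 min at 25°C. % inhibition = 100 − ((A−B)/(C−B)×100), using the slopes of compound (A), water (B) and DMSO (C) traces.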

For assay [4] the target is unchanged.
Assay [5] addresses Probable ATP-dependent RNA helicase DDX17 (Homo sapiens, UniProt Q92841). Nature of the assay: Inhibition of DDX17 (unknown origin) expressed in Escherichia coli BL21(DE3) preincubated for 10 mins followed by ATP addition measured after 120 mins by malachite green dye-based assay. The gist of the method:
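Compound gradient 100 to 0.0457 µM (3-fold), final DMSO 2%, 10 min at 37°C. Reaction started with 250 µM ATP at 37°C, phosphate read by malachite green OD660 at 120 min. IC50 from normalized % inhibition versus log concentration.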

In assay [6] the target is Transitional endoplasmic reticulum ATPase (Homo sapiens, UniProt P55072). Nature of the assay: Inhibition of p97 (unknown origin) expressed in Escherichia coli BL21(DE3) preincubated for 10 mins followed by ATP addition measured after 60 mins by malachite green dye-based assay. The procedure, abridged:
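Compound series 100 to 0.0457 µM, 2% DMSO final, 10 min at 37°C. Started with 200 µM ATP, incubated 60 min at 37°C, then malachite green OD660 read. IC50 from semi-log fit of normalized % inhibition.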

The target in assay [7] is Heat shock 70 kDa protein 1A (Homo sapiens, UniProt P0DMV8). Nature of the assay: Inhibition of HSPA1A (unknown origin) expressed in Escherichia coli BL21(DE3) preincubated for 10 mins followed by ATP addition by malachite green dye-based assay. The gist of the method:
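His-tagged HSPA1A, induced at 16°C, used at 1,000 nM in 50 mM Tris-HCl pH 7.4, 150 mM KCl, 10 mM MgCl2. Compounds 100 to 0.0457 µM, 2% DMSO final, 10 min preincubation at 37°C. Reaction started with 200 µM ATP at 37°C, phosphate detected by malachite green OD660. IC50 by semi-log fit of normalized inhibition.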

For assay [8], the target named is Eukaryotic initiation factor 4A-I (Homo sapiens) (UniProt P60842). Nature of the assay: Inhibition of eIF4A1 (unknown origin) expressed in Escherichia coli BL21(DE3) at 0.01 to 100 uM using Poly(U) RNA as substrate preincubated for 10 mins followed by substrate addition measured after 60 mins by malachite green dye-based assay. The procedure, abridged: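 Compound dilutions 100 to 0.0457 µM, 2% DMSO final, 10 min at 37°C. ATP added and reaction run 60 min at 37°C, then malachite green OD660 read. DMSO 2% and 20 mM EDTA served as controls. IC50 from semi-log fit.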
Chain of Eukaryotic initiation factor 4A-I (Homo sapiens) (P60842 whole entry): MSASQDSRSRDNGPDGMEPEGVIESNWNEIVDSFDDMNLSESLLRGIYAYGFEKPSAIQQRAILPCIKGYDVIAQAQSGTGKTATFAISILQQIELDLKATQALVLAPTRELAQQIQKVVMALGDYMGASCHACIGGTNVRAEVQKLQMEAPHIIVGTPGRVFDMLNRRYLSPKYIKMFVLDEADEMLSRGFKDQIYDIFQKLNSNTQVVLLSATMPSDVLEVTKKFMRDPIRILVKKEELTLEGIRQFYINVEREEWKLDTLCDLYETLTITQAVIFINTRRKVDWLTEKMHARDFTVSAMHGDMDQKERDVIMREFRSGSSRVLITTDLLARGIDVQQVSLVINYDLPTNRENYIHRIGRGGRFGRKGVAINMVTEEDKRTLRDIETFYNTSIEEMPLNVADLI

The target is the same in assay [9]. Nature of the assay: Inhibition of eIF4A (unknown origin) expressed in Escherichia coli BL21(DE3) at 100 uM preincubated for 10 mins followed by ATP and fluorescently-labeled RNA addition measured after 10 mins by real-time fluorescence assay. The procedure, abridged:
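Recombinant eIF4A from E. coli BL21(DE3), Talon-purified, at 500 nM in pH 6.0 MES-KOH buffer (10 mM K acetate, 2.5 mM MgCl2, 1% glycerol, 1 mM DTT). Preincubated with 100 µM compound (2% DMSO final) for 10 min at 22°C. Started with 50 nM labeled RNA plus 1 mM ATP, then real-time fluorescence read for 10 min at 25°C. Percent inhibition from slopes versus DMSO and water (no-ATP) controls.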

Chain of Probable ATP-dependent RNA helicase DDX17 (Q92841 whole entry): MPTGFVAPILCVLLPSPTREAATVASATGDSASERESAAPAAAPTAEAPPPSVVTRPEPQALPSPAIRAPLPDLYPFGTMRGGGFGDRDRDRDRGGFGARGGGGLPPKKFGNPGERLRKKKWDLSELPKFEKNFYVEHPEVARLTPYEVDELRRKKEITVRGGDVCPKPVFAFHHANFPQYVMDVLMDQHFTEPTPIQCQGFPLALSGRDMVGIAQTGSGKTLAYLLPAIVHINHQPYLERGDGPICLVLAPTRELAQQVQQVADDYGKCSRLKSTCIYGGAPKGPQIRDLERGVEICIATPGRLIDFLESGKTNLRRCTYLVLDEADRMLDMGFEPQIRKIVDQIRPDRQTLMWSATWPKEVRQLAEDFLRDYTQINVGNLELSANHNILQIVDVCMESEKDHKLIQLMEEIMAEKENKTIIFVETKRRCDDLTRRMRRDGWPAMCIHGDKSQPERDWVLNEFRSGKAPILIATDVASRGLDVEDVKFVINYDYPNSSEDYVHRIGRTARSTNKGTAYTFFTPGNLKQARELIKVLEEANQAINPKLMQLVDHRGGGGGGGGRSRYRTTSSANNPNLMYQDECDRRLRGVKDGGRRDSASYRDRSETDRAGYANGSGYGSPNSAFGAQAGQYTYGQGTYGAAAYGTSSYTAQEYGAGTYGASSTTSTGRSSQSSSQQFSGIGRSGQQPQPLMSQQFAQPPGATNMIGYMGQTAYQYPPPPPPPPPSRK
Chain of Transitional endoplasmic reticulum ATPase (P55072 whole entry): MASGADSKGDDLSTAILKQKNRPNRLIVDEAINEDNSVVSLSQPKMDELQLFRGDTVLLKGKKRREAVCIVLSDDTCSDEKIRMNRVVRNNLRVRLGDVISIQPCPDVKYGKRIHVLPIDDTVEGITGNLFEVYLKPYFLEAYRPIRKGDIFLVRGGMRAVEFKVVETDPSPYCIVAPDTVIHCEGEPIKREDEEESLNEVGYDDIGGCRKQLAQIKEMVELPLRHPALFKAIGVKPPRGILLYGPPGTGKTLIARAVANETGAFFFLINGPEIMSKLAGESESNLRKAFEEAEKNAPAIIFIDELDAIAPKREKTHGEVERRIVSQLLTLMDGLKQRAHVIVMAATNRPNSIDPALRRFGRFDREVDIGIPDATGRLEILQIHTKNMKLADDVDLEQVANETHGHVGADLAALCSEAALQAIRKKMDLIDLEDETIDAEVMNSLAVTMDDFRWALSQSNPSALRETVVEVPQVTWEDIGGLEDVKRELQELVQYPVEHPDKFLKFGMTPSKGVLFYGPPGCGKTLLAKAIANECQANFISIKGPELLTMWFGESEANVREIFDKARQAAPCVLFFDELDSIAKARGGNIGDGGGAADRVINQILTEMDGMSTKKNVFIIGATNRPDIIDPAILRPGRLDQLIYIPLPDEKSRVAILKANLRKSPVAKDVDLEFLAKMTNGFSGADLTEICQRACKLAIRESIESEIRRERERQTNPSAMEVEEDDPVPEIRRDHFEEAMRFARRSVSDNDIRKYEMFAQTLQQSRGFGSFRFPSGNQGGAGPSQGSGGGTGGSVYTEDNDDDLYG
Chain of Heat shock 70 kDa protein 1A (P0DMV8 whole entry): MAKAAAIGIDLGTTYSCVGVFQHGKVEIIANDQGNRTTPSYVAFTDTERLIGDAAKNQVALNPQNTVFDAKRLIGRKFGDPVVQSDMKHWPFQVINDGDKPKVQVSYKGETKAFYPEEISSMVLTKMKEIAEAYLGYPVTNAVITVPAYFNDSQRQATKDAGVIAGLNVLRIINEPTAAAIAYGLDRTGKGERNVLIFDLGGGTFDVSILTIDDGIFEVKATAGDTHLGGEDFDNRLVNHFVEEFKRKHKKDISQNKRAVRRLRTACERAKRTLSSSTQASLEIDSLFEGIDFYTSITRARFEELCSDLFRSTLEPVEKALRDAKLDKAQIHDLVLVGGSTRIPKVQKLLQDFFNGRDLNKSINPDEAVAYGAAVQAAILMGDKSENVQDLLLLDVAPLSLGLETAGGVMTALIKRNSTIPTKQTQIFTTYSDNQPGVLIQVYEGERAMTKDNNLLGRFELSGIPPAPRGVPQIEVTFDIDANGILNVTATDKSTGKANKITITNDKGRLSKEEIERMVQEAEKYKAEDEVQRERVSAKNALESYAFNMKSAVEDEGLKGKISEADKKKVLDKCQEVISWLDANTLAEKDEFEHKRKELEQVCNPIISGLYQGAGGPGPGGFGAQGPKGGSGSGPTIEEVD

Take `CC(C)=C[C@@H]1C[C@H](C)c2c(O)cc(C)c3c2C1=C(C)C(=O)C3=O` [ELISABATIN A]: the pIC50 in assay [1], in assay [2], in assay [5], in assay [6] and in [7] was less than 4.00 each time. Besides, the inhibition in assay [3] was 34%. In assay [4], this molecule showed a Kis of 55 µM. Further, the inhibition entry in assay [8] is “Active”.

Turning to `C=C1CC[C@@](C)(c2cc(Br)c(C)cc2O)[C@H]1C`, the pIC50 in assay [1], in [2], in [5], in assay [6] and in assay [7] was less than 4.00 in each case. The Kis in assay [4] was 3.86 µM. For the same molecule, the inhibition result in assay [9] and in [8] was “Active” throughout.

In the case of `C[C@H]1C[C@@]2(O[C@H]3C[C@H]4[C@@H]5CC[C@H]6C[C@H](O)CC[C@]6(C)[C@H]5[C@@H](O)C[C@]4(C)[C@H]3[C@@]2(C)O)OC1(C)C`, in [9], the inhibition entry is “Active”.
